# This is a sample that favours compounds with a hit; in the whole collection about 1.1% have one here.
# Redox H2O2 prof: compounds producing H2O2 with reducing agent – biochemical, NIH compound library profiling, artefact control for MLSCN library redox annotation, primary screen. activation, % at 10 µM. 200,000 compounds, 0.03% hits. DTT-dependent redox cycling H2O2, phenol red/HRP absorbance; 100% = 100 µM peroxide control, 0% = buffer. AID 878;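 active = activation of at least 50% relative to the plate's high and low controls in the primary single-dose screen; inactive = activation below 50%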;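 also: compound incubated with DTT at 0.8 mM final as the reducing agent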
# G6PDH counter: counter-screen for G6PDH assay hits: L. mesenteroides G6PDH inhibition; AID 1020; inhibition, % at 5 µM; Purified L. mesenteroides G6PDH, diaphorase/resazurin coupled fluorescence, 45 min; 200,000 compounds, 0.12% hits; in the data active = inhibition above about 50%
# PMI activator: activators of human phosphomannose isomerase. purified human PMI, coupled resazurin fluorescence, 20 min; active compounds read high; 1 = vehicle control, 0 substrate-free wells. activation factor at 20 µM. 190,000 compounds, 0.005% hits;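 active = activation factor of 2 or more at 20 µM, relative to plate controls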
# Target sequence (P34949 whole entry, looked up): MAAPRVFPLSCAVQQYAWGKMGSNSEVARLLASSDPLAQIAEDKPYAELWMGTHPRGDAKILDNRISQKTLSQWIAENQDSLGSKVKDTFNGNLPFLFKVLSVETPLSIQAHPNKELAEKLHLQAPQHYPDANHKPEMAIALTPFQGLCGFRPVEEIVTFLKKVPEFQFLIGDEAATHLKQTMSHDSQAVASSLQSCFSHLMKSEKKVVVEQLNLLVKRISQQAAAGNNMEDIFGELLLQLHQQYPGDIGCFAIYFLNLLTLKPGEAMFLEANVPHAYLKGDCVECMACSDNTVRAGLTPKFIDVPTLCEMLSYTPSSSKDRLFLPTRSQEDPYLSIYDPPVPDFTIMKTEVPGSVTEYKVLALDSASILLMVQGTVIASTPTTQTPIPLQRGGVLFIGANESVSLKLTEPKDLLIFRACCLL
# PMI act hi M6P: increases human PMI activity with near-saturating mannose 6-phosphate; activation factor at 20 µM; 190,000 compounds, 0.34% hits; P34949; coupled PMI enzyme assay, resazurin fluorescence, 20 min; active compounds read high; 1 = untreated enzyme, 0 = substrate-free blank; AID 1216;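 active = activation factor of 2 or more at 20 µM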
#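 Test system: human phosphomannose isomerase with PGI, G6PDH, diaphorase coupling enzymes; amount: 15 ng/mL PMI; incubation: enzyme reaction with compound 20 min at room temperature; technique: resorufin fluorescence (Ex 544/Em 590 nm) from resazurin via diaphorase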
# Diaphorase act: diaphorase activation or chemical reduction counter-screen; Diaphorase/resazurin coupled assay, resorufin fluorescence, 16 min; active compounds read high; 1 = vehicle wells, 0 = NADH-free wells; activation factor at 20 µM; 190,000 compounds, 0.005% hits; AID 1229;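 active = diaphorase activity raised at least twofold by the compound at 20 µM; inactive = activation factor below 2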
#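 Test system: Clostridium kluyveri diaphorase, purified enzyme; input: enzyme 0.07 U/mL final; buffer or medium: 50 mM HEPES pH 7.4 with 4.542 mM MgCl2, 0.005% Tween 20; also added: 0.114 mM NADH and 0.1 mM resazurin, final amounts; schedule: 16 min enzyme reaction, ambient temperature; technique: fluorescence of resorufin, 544 nm excitation, 590 nm emission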
# Diaph inh CS: inhibits diaphorase or chemically oxidizes, flagging diaphorase assay artifacts. diaphorase resazurin-to-resorufin fluorescence, NADH, 16 min; bacterial (C. kluyveri) enzyme, not human. inhibition, % at 20 µM. 190,000 compounds, 0.69% hits. AID 1217;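 active = primary screen inhibition at 20 µM above a set limit, cut at about 50% in these data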;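 also: plate controls were DMSO with full reaction for no effect and wells lacking NADH for full effect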
#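 Benchmarks: positive control wells lacking NADH, neutral wells with DMSO only. System: bacterial diaphorase enzyme (C. kluyveri). Input: 0.14 U/mL diaphorase, enzyme working solution. Detection: resorufin fluorescence, excitation 544 nm, emission 590 nm. Times: 16-min room-temperature incubation before reading.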
# * hit, by the source's call; . = not tested or not shown.
SMILES,Redox H2O2 prof,G6PDH counter,PMI activator,PMI act hi M6P,Diaphorase act,Diaph inh CS
O=C(CCc1ccc(S(=O)(=O)N2CCOCC2)cc1)N/N=C/c1ccc(O)c(O)c1O,0.0,10.0,0.4,0.3,0.3,70.9*
Cc1ccsc1/C=N/NC(=O)CNC(=O)c1cccc([N+](=O)[O-])c1C,-0.6,10.4,0.9,1,0.9,6.0
CCOC(=O)c1cc(C(=O)OCC)c(=O)[nH]c1C,2.4,9.0,1.2,1,1.2,-15.1
Cc1ccc(N/N=C(\C#N)C(N)=S)c(C)c1,0.2,6.7,1.8,3*,1.1,-9.9
Oc1cccc2cc3cccc(O)c3c(O)c12,-1.1,5.7,1.8,2.2*,0.9,8.5
Cc1cc(C(F)F)nn1CC(=O)Nc1cc([N+](=O)[O-])ccc1F,0.0,-3.8,0.9,0.9,0.9,10.2
Cc1ccc(C)c2[nH]c(=O)c(C(c3nnnn3Cc3ccco3)N3CCc4ccccc4C3)cc12 (configuration not stated),-0.6,18.4,0.9,1,0.4,56.7*
CC(=O)N(C1=C(N)C(=O)c2ccccc2C1=O)C(C)C,-2.1,42.5,1,0.5,0.9,13.7
O=[N+]([O-])c1ccc(N/N=C/c2ccc(O)c(O)c2O)c(S(=O)(=O)N2CCOCC2)c1,0.5,24.5,0.2,0.2,0.1,88.0*
Cc1cccc(N2C(=O)C3C4CC(=O)C(c5ccccc54)C3C2=O)c1C (configuration not stated),-0.4,11.1,1.1,1.1,1.1,-13.7
C=CCc1cccc2cc(C(=O)Nc3ccccc3C(=O)O)c(=O)oc12,-0.7,4.0,0.9,1.1,0.1,92.7*
COc1ccc(-c2cc(C(F)(F)F)n3ncc(C(=O)Nc4c(C)n(C)n(-c5ccccc5)c4=O)c3n2)cc1,7.1,17.8,.,.,.,.
N=c1c(C(=O)NCc2ccco2)cc2c(=O)n3ccccc3nc2n1Cc1ccc(Cl)cc1,14.9,-2.8,1.1,0.9,0.9,11.2
O=c1sc2ccccc2n1COc1ccccc1,-0.4,-0.4,1,1,0.3,69.5*
Fc1cccc(NC(=S)NNc2c3ccccc3nc3ccccc23)c1,-1.9,-3.8,1.4,2.1*,0.9,5.0
CCCCOc1ccc2c(c1)/C(=C(\C(Cl)=C(Cl)Cl)[N+](=O)[O-])N2,0.0,0.3,1.2,1.1,0.5,50.3*
FC(F)c1nc2ccccc2[nH]1,-0.2,11.5,1,1,0.9,11.0
CCCCOc1cccc(C2(C(=O)O)CCCC2)c1,-0.3,6.7,0.8,0.9,0.9,13.5
CC(=O)N(C)C1=C(N2CCOCC2)C(=O)c2ccccc2C1=O,-3.9,55.2*,0.7,0.7,0.5,48.9
C=C1c2cc(C)ccc2NC(=O)N1c1ccc(C)cc1,0.5,16.3,1.9,2.4*,1,-0.4
Oc1ccccc1/C=N/Nc1ncc(Br)cn1,-0.1,58.0*,0.8,0.8,0.9,13.8
S=C(Nc1ccc2nsnc2c1)NC1CCCCC1,-0.9,55.5*,1.1,1.1,0.6,41.4
CCCCn1nnnc1SCC(=O)Nc1ccc(F)cc1,2.6,8.4,1.1,0.9,0.8,21.8
CNCc1ccccc1Sc1ccc(O)c(O)c1,45.9,50.5*,0.3,0.3,0.4,63.2*
O=S(=O)(c1ccc2ccccc2c1)N1CCC(c2nc(-c3ccncc3)no2)CC1,0.3,-0.6,0.6,0.7,0.4,57.1*
SMILES,Redox H2O2 prof,G6PDH counter,PMI activator,PMI act hi M6P,Diaphorase act,Diaph inh CS
CCn1c(C)nc2cc(C(=O)NNC(=S)NC(=O)c3ccccc3)ccc21,-0.1,-3.5,1.1,1.2,0.5,54.9*
CCN(CC)S(=O)(=O)c1ccc(N2CCOCC2)c(NC(=O)c2cc([N+](=O)[O-])ccc2Cl)c1,-2.1,-0.5,1.1,1.1,0.9,13.4
Cc1nc2c(C(=O)NCCC3=CCCCC3)c[nH]n2c(=O)c1Cl,1.8,-2.9,0.8,0.9,0.5,54.5*
Cc1cc(O)c(/C=N/Nc2ccccc2)c(=O)o1,0.9,14.8,1.5,2*,0.8,17.2
C=C1N(C)c2cc([N+](=O)[O-])c(N)cc2C1(C)C,0.3,44.5,0.1,0.2,0.3,74.6*
C=C1c2ccccc2NC(=O)N1c1ccc(C)cc1,0.0,-3.4,1.7,2.1*,1,2.8
C/C(=N\Nc1ccc(Cl)cc1)c1c(O)cc(C)oc1=O,-0.1,1.5,1.7,2.6*,0.9,11.8
COc1ccc(CNC(=O)C(OC(=O)c2nsc(Cl)c2Cl)C(C)C)cc1 (configuration not stated),-1.6,12.4,0.8,0.9,0.8,17.8
O=[N+]([O-])c1ccc(N/N=C/c2cccc(O)c2O)c(S(=O)(=O)N2CCOCC2)c1,1.1,31.0,0.8,0.6,0.6,36.2
COC(=O)c1cccc(NC(=S)NCc2ccc(F)cc2)c1,-0.9,6.1,0.9,0.8,0.9,12.4
COc1ccc(C(=O)NC(=S)NNC(=O)CNC(=O)C2CCCCC2)cc1,-0.7,0.5,0.8,0.9,0.4,59.3*
O=c1[nH]c2ccccc2c2nc3ccccn3c12,-2.4,-1.7,0.9,0.9,0.9,13.2
Cc1ccc(C)c(NS(=O)(=O)c2cc(C(=O)N3CCCC3)ccc2Cl)c1,0.5,-0.9,0.9,0.9,0.9,13.7
O=C(O)c1cccc(C(=O)O)n1,-0.1,29.0,0.4,0.5,0.3,70.7*
COc1ccc(C2NCCc3c2[nH]c2ccccc32)cc1CSc1nc2ccccc2s1 (configuration not stated),-0.1,11.4,1.3,1.8,1.3,-28.4
Oc1c(CN2CCc3ccccc3C2)cc(Cl)c2cccnc12,-0.9,0.0,0.6,0.5,0.3,67.7*
Cc1ccc(/C=[N+](\[O-])c2ccc(N(C)C)cc2)c2nsnc12,-0.7,-1.1,0.3,0.3,0.6,40.9
O=C(Oc1ccc(/C=N/Nc2ccccc2)cc1)c1ccccc1,-5.6,0.5,1.5,2.3*,1.1,-11.7
COc1ccccc1C1Nc2cccc3cccc(c23)N1,-0.2,14.5,0.8,1,0.4,56.6*
